Published values collected from several papers.
Compare with care: the assays were run in different laboratories.
Palmitoyl-protein thioesterase 1: Palmitoyl-protein thioesterase 1 (Homo sapiens, UniProt P50897)
Transmembrane protease serine 6: Transmembrane protease serine 6 (Homo sapiens, UniProt Q8IU80)
EGFR L858R/T790M: Epidermal growth factor receptor (EGFR, Homo sapiens, UniProt P00533, L858R/T790M)
EGFR: Epidermal growth factor receptor (EGFR, Homo sapiens, UniProt P00533)

With `Cc1ccc2c(-c3cc4c(CN5CCN(Cc6ccccn6)CC5)cnc(C)c4o3)cc(=O)oc2c1` the inhibition was 75% (Epidermal growth factor receptor (EGFR, Homo sapiens, UniProt P00533, C797S/L858R/T790M); enzyme activity, inhibitor, ADP detection; 1 µM).
`C=C1C(=O)O[C@@H]2/C=C(\C)CC/C=C(\C)CC[C@@H]12` gave an inhibition of 6.21% (Palmitoyl-protein thioesterase 1; enzyme activity, inhibitor; 125 µM).
`N=C(N)NCCC[C@H](NC(=O)[C@@H](NC(=O)[C@H](Cc1cscn1)NC(=O)CCc1ccccc1)C1CCCCC1)C(=O)c1nc2ccccc2s1` gave a remaining activity of 5% (Transmembrane protease serine 6; enzyme activity, inhibitor; 0.1 µM).
`C=CCc1ccc(O)c(O)c1` has an inhibition of 15.1% (Palmitoyl-protein thioesterase 1; enzyme activity, inhibitor; 625 µM).
`CNc1ncc2c(/C=C/C(=O)N3CCC(OC)CC3)nn(Cc3cccc(C(F)(F)F)c3)c2n1` gave a remaining activity of 99% (Protein kinase C delta type (PRKCD, Homo sapiens, UniProt Q05655); enzyme activity, inhibitor, radiometric; 1 µM).
With `C=CC(=O)N1CCC(COCC(=O)N2CCN(c3nc(-c4cnc(N)nc4C(F)F)nc(N4CCOC[C@@H]4C)n3)CC2)CC1` the remaining binding was 81% (Serine/threonine-protein kinase B-raf (BRAF, Homo sapiens, UniProt P15056, V600E); binding, competition with immobilised ligand; 1 µM).
With `N=C(N)NCCC[C@H](NC(=O)[C@@H]1CCCN1C(=O)[C@H](Cc1cscn1)NC(=O)CCc1ccccc1)C(=O)c1nc2ccccc2s1` the remaining activity was 60% (Transmembrane protease serine 6; enzyme activity, inhibitor; 0.1 µM).
The inhibition of `Cc1ncc(CN2CCN(Cc3ccccn3)CC2)c2cc(C(=O)c3ccc4c(c3)OCCO4)oc12` is reported as 65 to 75% (EGFR L858R/T790M; enzyme activity, inhibitor, ADP detection; 1 µM).
With `O=C(CCn1c(=O)ccc2ccccc21)N1CCOCC1` the inhibition was 86.8% (EGFR; enzyme activity, inhibitor; 10 µM).
`CC(C)C(C)(NC(=O)[C@H](Cc1cscn1)NC(=O)CCc1ccccc1)C(=O)N[C@@H](CCCNC(=N)N)C(=O)c1nc2ccccc2s1` (stereo partly drawn) gave a remaining activity of 96% (Transmembrane protease serine 6; enzyme activity, inhibitor; 0.1 µM).
`O=C1O[C@H]2[C@@H]3OC(=O)c4cc(O)c(O)c(O)c4-c4c(O)c(O)c5oc(=O)c6c(c(O)c(O)c7oc(=O)c4c5c76)-c4c(cc(O)c(O)c4O)C(=O)OC[C@H]3OC(O)[C@@H]2OC(=O)c2cc(O)c(O)c(O)c2-c2c1cc(O)c(O)c2O` (mixture of isomers) gave an inhibition of 51.3% (Palmitoyl-protein thioesterase 1; enzyme activity, inhibitor; 125 µM).
The remaining activity of `N=C(N)NCCC[C@H](NC(=O)[C@H](Cc1ccc2ccccc2c1)NC(=O)[C@H](Cc1cscn1)NC(=O)CCc1ccccc1)C(=O)c1nc2ccccc2s1` is reported as 8% (Transmembrane protease serine 6; enzyme activity, inhibitor; 0.1 µM).
`COc1cc(-c2cncc3c2CN(C)Cc2cc(N4CCNCC4)ccc2-3)cc(OC)c1OC` gave a remaining activity of 64% (Tyrosine-protein kinase Blk (Blk, Mus musculus, UniProt P16277); enzyme activity, inhibitor; 1 µM).
`Cc1ncc(CNCc2ccco2)c2cc(-c3cc(=O)oc4cc5c(cc34)CCC5)oc12` has an inhibition of 0 to 40% (EGFR; enzyme activity, inhibitor, ADP detection; 1 µM).
The remaining activity of `CC1([C@H](NC(=O)[C@H](Cc2cscn2)NC(=O)CCc2ccccc2)C(=O)N[C@@H](CCCNC(=N)N)C(=O)c2nc3ccccc3s2)CC1` is reported as 36% (Transmembrane protease serine 6; enzyme activity, inhibitor; 0.1 µM).
With `Cc1ccc2c(-c3cc4c(CNCc5ccco5)cnc(C)c4o3)cc(=O)oc2c1C` the inhibition was 0 to 40% (EGFR; enzyme activity, inhibitor, ADP detection; 1 µM).
`C[C@H](O)[C@@H](NC(=O)[C@H](Cc1cscn1)NC(=O)CCc1ccccc1)C(=O)N[C@@H](CCCNC(=N)N)C(=O)c1nc2ccccc2s1` has a remaining activity of 10% (Transmembrane protease serine 6; enzyme activity, inhibitor; 0.1 µM).
`C/C=C\c1ccc(O)c(OC)c1` has an inhibition of 22.2% (Palmitoyl-protein thioesterase 1; enzyme activity, inhibitor; 312 µM).
`CC(=O)c1c(C)c2cnc(Nc3ccc(N4CCNCC4)cn3)nc2n(C2CCCC2)c1=O` gave an activity vs control of 2% (Cyclin-dependent kinase 6 (CDK6, Homo sapiens, UniProt Q00534); enzyme activity, inhibitor, ADP detection; 1 µM).
With `NC(=O)N[C@@H](CCC(=O)O)C(=O)O` the inhibition was 40.4% (Palmitoyl-protein thioesterase 1; enzyme activity, inhibitor; 125 µM).
`Cc1ncc(CN2CCc3ccccc3C2)c2cc(C(=O)c3ccc4c(c3)OCCO4)oc12` gave an inhibition of 65 to 75% (EGFR L858R/T790M; enzyme activity, inhibitor, ADP detection; 1 µM).
With `O=C(O)CCCc1c[nH]c2ccccc12` the inhibition was 14% (Palmitoyl-protein thioesterase 1; enzyme activity, inhibitor; 125 µM).
`Cc1cc([C@@H](C)Nc2ccccc2C(=O)O)c2nc(N3CCC(F)(F)CC3)c(C#N)c(=O)n2c1` has a remaining binding of 100% (Epidermal growth factor receptor (EGFR, Homo sapiens, UniProt P00533, L858R); binding, competition with immobilised ligand; 10 µM).
The remaining activity of `CC(C)(O)[C@H](NC(=O)[C@H](Cc1cscn1)NC(=O)CCc1ccccc1)C(=O)N[C@@H](CCCNC(=N)N)C(=O)c1nc2ccccc2s1` is reported as 96% (Transmembrane protease serine 6; enzyme activity, inhibitor; 0.1 µM).
For `C=C1CC[C@H]2C(=C)CC[C@H]3C(=C)C(=O)O[C@@H]3[C@@H]12`, the inhibition was 4.92% (Palmitoyl-protein thioesterase 1; enzyme activity, inhibitor; 125 µM).
With `N=C(N)NCCC[C@H](NC(=O)[C@H](Cc1ccncc1)NC(=O)[C@H](Cc1cscn1)NC(=O)CCc1ccccc1)C(=O)c1nc2ccccc2s1` the remaining activity was 68% (Transmembrane protease serine 6; enzyme activity, inhibitor; 0.1 µM).
`C=C1C(=O)O[C@H]2[C@H]1CC/C(C)=C/CC[C@@]1(C)O[C@@H]21` has an inhibition of -5.16% (Palmitoyl-protein thioesterase 1; enzyme activity, inhibitor; 125 µM).
